From ChEMBL document CHEMBL1914406, “Inhibitory effect of novel 5-O-acyl juglones on mammalian DNA polymerase activity, cancer cell growth and inflammatory response” (Bioorg Med Chem, 2011)
The source made the active and inactive calls. The calls are words filed in the database; no cut-off is given here.

System: RAW264.7
Test: Cytotoxicity against mouse RAW264.7 cells at 5 uM
Assay type: cell-based
Conditions: raw264.7, 5 µM

SMILES	Activity
CC/C=C\C/C=C\C/C=C\C/C=C\C/C=C\C/C=C\CCC(=O)O [DOCONEXENT]	Non-toxic
CC/C=C\C/C=C\C/C=C\C/C=C\C/C=C\CCCC(=O)O [ICOSAPENT]	Non-toxic
CC/C=C\C/C=C\C/C=C\CCCCCCCC(=O)O [LINOLENIC ACID]	Non-toxic

Species on record: Bos taurus
Test: Inhibition of calf DNA polymerase alpha using bovine deoxyribonuclease 1-treated DNA and dNTP as the DNA template-primer and nucleotide substrate at 10 uM after 60 mins
Conditions: not given

SMILES	inhibition
CC/C=C\C/C=C\C/C=C\C/C=C\C/C=C\C/C=C\CCC(=O)O [DOCONEXENT]	inactive
CC/C=C\C/C=C\C/C=C\C/C=C\C/C=C\CCCC(=O)O [ICOSAPENT]	inactive
CC/C=C\C/C=C\C/C=C\CCCCCCCC(=O)O [LINOLENIC ACID]	inactive

System: HCT-116
Test: Cytotoxicity against human HCT116 cells by WST-1 assay
Assay type: functional, cell-based
Conditions: not given
Procedure, shortened: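 HCT116 colon carcinoma cells (ATCC) grown in McCoy's 5A with 10% FBS, penicillin and streptomycin, 37 °C, 5% CO2. Plated at 1 × 10⁴ cells/well together with compound, which was diluted from a 10 mM DMSO stock into medium (final 0.5% DMSO). Incubated 24 h. Viability read by WST-1, expressed relative to untreated cells.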

SMILES	Activity
CC/C=C\C/C=C\C/C=C\C/C=C\C/C=C\C/C=C\CCC(=O)O [DOCONEXENT]	inactive
CC/C=C\C/C=C\C/C=C\C/C=C\C/C=C\CCCC(=O)O [ICOSAPENT]	inactive
CC/C=C\C/C=C\C/C=C\CCCCCCCC(=O)O [LINOLENIC ACID]	inactive

Target: T1, DNA polymerase kappa (Homo sapiens) (UniProt Q9UBT6)
T1 sequence (whole entry): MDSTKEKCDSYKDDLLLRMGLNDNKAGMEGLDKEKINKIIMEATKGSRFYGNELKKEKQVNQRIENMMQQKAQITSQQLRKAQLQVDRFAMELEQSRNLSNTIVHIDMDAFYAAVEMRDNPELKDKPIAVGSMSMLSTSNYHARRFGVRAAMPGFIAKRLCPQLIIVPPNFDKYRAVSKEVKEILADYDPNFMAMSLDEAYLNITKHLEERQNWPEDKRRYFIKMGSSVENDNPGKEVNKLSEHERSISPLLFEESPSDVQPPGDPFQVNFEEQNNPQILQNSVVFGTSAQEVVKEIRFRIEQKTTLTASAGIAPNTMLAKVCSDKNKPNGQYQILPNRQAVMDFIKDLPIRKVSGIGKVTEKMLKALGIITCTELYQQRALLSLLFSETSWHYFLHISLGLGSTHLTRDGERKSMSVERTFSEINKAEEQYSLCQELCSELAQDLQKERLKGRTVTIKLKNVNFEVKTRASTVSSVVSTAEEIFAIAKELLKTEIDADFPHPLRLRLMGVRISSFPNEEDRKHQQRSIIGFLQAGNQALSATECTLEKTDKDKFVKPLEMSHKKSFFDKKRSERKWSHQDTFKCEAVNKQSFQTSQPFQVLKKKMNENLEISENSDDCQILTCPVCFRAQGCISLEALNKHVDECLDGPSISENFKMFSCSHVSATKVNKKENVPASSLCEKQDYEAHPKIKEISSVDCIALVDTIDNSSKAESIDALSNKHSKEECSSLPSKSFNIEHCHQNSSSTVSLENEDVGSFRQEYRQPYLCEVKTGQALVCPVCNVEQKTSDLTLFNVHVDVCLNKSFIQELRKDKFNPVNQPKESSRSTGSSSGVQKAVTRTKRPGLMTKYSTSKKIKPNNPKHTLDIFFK
Test: Inhibition of C-terminal His6-tagged human DNA polymerase kappa (amino acids 1 to 560) using bovine deoxyribonuclease 1-treated DNA and dNTP as the DNA template-primer and nucleotide substrate at 10 uM after 60 mins
Conditions: not given

SMILES	inhibition
CC/C=C\C/C=C\C/C=C\C/C=C\C/C=C\C/C=C\CCC(=O)O [DOCONEXENT]	inactive
CC/C=C\C/C=C\C/C=C\C/C=C\C/C=C\CCCC(=O)O [ICOSAPENT]	inactive
CC/C=C\C/C=C\C/C=C\CCCCCCCC(=O)O [LINOLENIC ACID]	inactive

System: Mus musculus
Test: Antiinflammatory activity in mouse assessed as inhibition of TPA-induced mouse ear edema at 500 ug/ear administered 30 mins before TPA challenge measured after 7 hrs relative to untreated control
Assay type: functional, organism-based
Conditions: not given
Procedure, shortened: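 Compound (500 µg) applied to one mouse ear; 30 min later TPA (0.5 µg) applied to both ears. Edema scored after 7 h and expressed as percentage of edema. Mean ± SE, n = 6.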

SMILES	Activity
CC/C=C\C/C=C\C/C=C\C/C=C\C/C=C\C/C=C\CCC(=O)O [DOCONEXENT]	inactive
CC/C=C\C/C=C\C/C=C\C/C=C\C/C=C\CCCC(=O)O [ICOSAPENT]	inactive
CC/C=C\C/C=C\C/C=C\CCCCCCCC(=O)O [LINOLENIC ACID]	inactive

Target: T2, DNA polymerase lambda (Homo sapiens) (UniProt Q9UGP5)
T2 sequence (whole entry): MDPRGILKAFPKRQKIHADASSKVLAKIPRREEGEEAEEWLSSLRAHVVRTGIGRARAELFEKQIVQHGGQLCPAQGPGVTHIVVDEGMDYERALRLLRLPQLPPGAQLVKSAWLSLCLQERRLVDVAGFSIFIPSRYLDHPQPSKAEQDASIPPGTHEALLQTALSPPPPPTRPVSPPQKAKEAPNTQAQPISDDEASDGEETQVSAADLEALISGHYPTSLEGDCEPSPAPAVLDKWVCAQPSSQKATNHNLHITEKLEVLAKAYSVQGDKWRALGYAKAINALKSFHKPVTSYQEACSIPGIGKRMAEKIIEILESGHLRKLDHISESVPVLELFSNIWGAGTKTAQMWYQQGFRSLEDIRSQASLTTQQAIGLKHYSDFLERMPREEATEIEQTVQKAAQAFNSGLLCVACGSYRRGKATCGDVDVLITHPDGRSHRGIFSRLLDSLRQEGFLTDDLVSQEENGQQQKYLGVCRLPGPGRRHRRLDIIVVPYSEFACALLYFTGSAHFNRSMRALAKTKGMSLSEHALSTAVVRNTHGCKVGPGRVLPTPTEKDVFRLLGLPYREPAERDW
Test: Inhibition of recombinant His-tagged human DNA polymerase lambda using bovine deoxyribonuclease 1-treated DNA and dNTP as the DNA template-primer and nucleotide substrate at 10 uM after 60 mins
Conditions: not given

SMILES	inhibition
CC/C=C\C/C=C\C/C=C\C/C=C\C/C=C\C/C=C\CCC(=O)O [DOCONEXENT]	inactive
CC/C=C\C/C=C\C/C=C\C/C=C\C/C=C\CCCC(=O)O [ICOSAPENT]	inactive
CC/C=C\C/C=C\C/C=C\CCCCCCCC(=O)O [LINOLENIC ACID]	inactive

Target: T2, DNA polymerase lambda (Homo sapiens)
Test: Inhibition of recombinant His-tagged human DNA polymerase lambda using poly(dA)/oligo(dT)18 (A/T = 2/1) and dTTP as the DNA template-primer and nucleotide substrate at 10 uM after 60 mins
Conditions: not given
Procedure, shortened: (§1)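 Compound in DMSO, sonicated 30 s. Premixed 0 °C, 10 min with enzyme (0.05 units) in 50 mM Tris-HCl pH 7.5, 1 mM DTT, 50% glycerol, 0.1 mM EDTA, then added to standard reaction mixture. Template-primers: poly(dA)/oligo(dT)18 (2/1) for pols, oligo(dT)18 for TdT, poly(rA)/oligo(dT)18 for HIV-1 RT, with [3H]dTTP. 60 min at 37 °C (Taq 74 °C). Activity relative to no-inhibitor control; mean ± SE of three experiments.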

SMILES	inhibition
CC/C=C\C/C=C\C/C=C\C/C=C\C/C=C\C/C=C\CCC(=O)O [DOCONEXENT]	inactive
CC/C=C\C/C=C\C/C=C\C/C=C\C/C=C\CCCC(=O)O [ICOSAPENT]	inactive
CC/C=C\C/C=C\C/C=C\CCCCCCCC(=O)O [LINOLENIC ACID]	inactive

Species on record: Homo sapiens
Test: Inhibition of histidine-tagged human DNA polymerase gamma using bovine deoxyribonuclease 1-treated DNA and dNTP as the DNA template-primer and nucleotide substrate at 10 uM after 60 mins
Conditions: not given

SMILES	inhibition
CC/C=C\C/C=C\C/C=C\C/C=C\C/C=C\C/C=C\CCC(=O)O [DOCONEXENT]	inactive
CC/C=C\C/C=C\C/C=C\C/C=C\C/C=C\CCCC(=O)O [ICOSAPENT]	inactive
CC/C=C\C/C=C\C/C=C\CCCCCCCC(=O)O [LINOLENIC ACID]	inactive

System: not listed separately
Test: Cytotoxicity against mouse RAW264.7 cells
Assay type: cell-based
Conditions: read-out: LD50 (the source's name)

SMILES	CC50
CC/C=C\C/C=C\C/C=C\C/C=C\C/C=C\C/C=C\CCC(=O)O [DOCONEXENT]	> 10 µM
CC/C=C\C/C=C\C/C=C\C/C=C\C/C=C\CCCC(=O)O [ICOSAPENT]	> 10 µM
CC/C=C\C/C=C\C/C=C\CCCCCCCC(=O)O [LINOLENIC ACID]	> 10 µM

Target: T1, DNA polymerase kappa (Homo sapiens)
Test: Inhibition of C-terminal His6-tagged human DNA polymerase kappa (amino acids 1 to 560) using poly(dA)/oligo(dT)18 (A/T = 2/1) and dTTP as the DNA template-primer and nucleotide substrate at 10 uM after 60 mins
Conditions: not given

SMILES	inhibition
CC/C=C\C/C=C\C/C=C\C/C=C\C/C=C\C/C=C\CCC(=O)O [DOCONEXENT]	inactive
CC/C=C\C/C=C\C/C=C\C/C=C\C/C=C\CCCC(=O)O [ICOSAPENT]	inactive
CC/C=C\C/C=C\C/C=C\CCCCCCCC(=O)O [LINOLENIC ACID]	inactive

System: RAW264.7
Test: Antiinflammatory activity in mouse RAW264.7 cells assessed as inhibition of LPS-induced TNFalpha secretion at 5 uM treated 30 mins before LPS challenge measured after 24 hrs by ELISA
Assay type: functional, cell-based
Conditions: not given
Procedure, shortened: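 RAW264.7 cells in MEM with 4.5 g/L glucose, 10% FCS, 5 mM L-glutamine, at 37 °C in 5% CO2. Seeded at 5 × 10⁴ cells/well and grown 24 h. Compound (final 1 and 5 µM) given 30 min before 100 ng/mL LPS. After 24 h, TNF-α in the medium measured by ELISA, relative to the no-compound value (100%). Mean ± SE, n = 4.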

SMILES	Activity
CC/C=C\C/C=C\C/C=C\C/C=C\C/C=C\C/C=C\CCC(=O)O [DOCONEXENT]	inactive
CC/C=C\C/C=C\C/C=C\C/C=C\C/C=C\CCCC(=O)O [ICOSAPENT]	inactive
CC/C=C\C/C=C\C/C=C\CCCCCCCC(=O)O [LINOLENIC ACID]	inactive

Species on record: Homo sapiens
Test: Inhibition of histidine-tagged human DNA polymerase gamma using poly(dA)/oligo(dT)18 (A/T = 2/1) and dTTP as the DNA template-primer and nucleotide substrate at 10 uM after 60 mins
Conditions: not given
Procedure, shortened: as §1

SMILES	inhibition
CC/C=C\C/C=C\C/C=C\C/C=C\C/C=C\C/C=C\CCC(=O)O [DOCONEXENT]	inactive
CC/C=C\C/C=C\C/C=C\C/C=C\C/C=C\CCCC(=O)O [ICOSAPENT]	inactive
CC/C=C\C/C=C\C/C=C\CCCCCCCC(=O)O [LINOLENIC ACID]	inactive

Species on record: Bos taurus
Test: Inhibition of calf DNA polymerase alpha using poly(dA)/oligo(dT)18 (A/T = 2/1) and dTTP as the DNA template-primer and nucleotide substrate at 10 uM after 60 mins
Conditions: not given
Procedure, shortened: as §1

SMILES	inhibition
CC/C=C\C/C=C\C/C=C\C/C=C\C/C=C\C/C=C\CCC(=O)O [DOCONEXENT]	inactive
CC/C=C\C/C=C\C/C=C\C/C=C\C/C=C\CCCC(=O)O [ICOSAPENT]	inactive
CC/C=C\C/C=C\C/C=C\CCCCCCCC(=O)O [LINOLENIC ACID]	inactive
